Series [1] can be described thus: Dissociation constant, pKa of the compound with basic tertiary amino group by pH titration method. It is filed as physicochemical.
Series [2] is described as follows: Inhibition of beta-hematin formation assessed as equivalents of drug relative to hematin for 50% inhibition at pH 4.5 by BHIA assay. It counts as functional. An outline of the steps: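 β-Hematin formation mediated by 4.5 M acetate, pH 4.5, in a 96-well plate format. Unconverted hematin is dissolved with 5% (v/v) aqueous pyridine at pH 7.5, which leaves β-hematin undissolved. Result expressed as equivalents of compound relative to hematin at 50% inhibition.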

Series [3] relates to Plasmodium falciparum. Description: Antimalarial activity against erythrocyte stages of chloroquine-sensitive Plasmodium falciparum D10 infected in human erythrocytes by lactate dehydrogenase assay. It is filed as functional, organism-based. An outline of the steps: (§1)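 Asexual blood-stage P. falciparum in continuous culture (modified Trager–Jensen), read out by parasite lactate dehydrogenase. Stocks are 2 mg/mL in DMSO or methanol. […] IC50 comes from nonlinear dose–response fitting.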

A short description of series [4]: Dissociation constant, pKa of the compound with quinoline heteroaromatic N atom by pH titration method. It counts as physicochemical.
In series [5] the test system is Plasmodium falciparum. Description: Antimalarial activity against erythrocyte stages of chloroquine-resistant Plasmodium falciparum K1 infected in human erythrocytes by lactate dehydrogenase assay. It is filed as functional, organism-based. An outline of the steps: as §1
Series [6] concerns Plasmodium falciparum. Nature of the series: Resistance index, ratio of IC50 for chloroquine-resistant Plasmodium falciparum K1 to IC50 for chloroquine-sensitive Plasmodium falciparum D10. It is filed as functional. An outline of the steps:
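Resistance index is the IC50 against the resistant strain divided by the IC50 against D10. Both IC50s come from the lactate dehydrogenase growth assay on asexual blood stages, run by the same serial-dilution protocol.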

In series [7] the test system is Plasmodium berghei. Nature of the series: Antimalarial activity against Plasmodium berghei infected in NMRI mouse assessed as host survival time at 100 mg/kg, po administered on day 0, 1, 2 and 3 after postinfection (reference value: 4 days). It is filed as functional. An outline of the steps: (§2)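 P. berghei in female NMRI mice (modified Peters 4-day test): 0.2 mL of donor blood diluted to 10^8 parasitized erythrocytes/mL given i.v. Oral dosing starts 4 h postinfection, with further daily doses at 24, 48 and 72 h by regimen. Groups of 3 treated and 5 untreated mice. Survival followed to day 30, and survivors are checked for parasitemia.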

Series [8] deals with Plasmodium berghei. Nature of the series: Antimalarial activity against Plasmodium berghei infected in NMRI mouse assessed as reduction of parasitemia level at 30 mg/kg, po administered on day 0, 1, 2 and 3 after postinfection (reference value: 0.38%). On the set-up: scale not given: the % may be the effect or the level left. It is filed as functional.
For series [9], the target named is T1, Chloroquine resistance transporter (Plasmodium falciparum, UniProt Q9N623).
T1 sequence (Q9N623 whole entry): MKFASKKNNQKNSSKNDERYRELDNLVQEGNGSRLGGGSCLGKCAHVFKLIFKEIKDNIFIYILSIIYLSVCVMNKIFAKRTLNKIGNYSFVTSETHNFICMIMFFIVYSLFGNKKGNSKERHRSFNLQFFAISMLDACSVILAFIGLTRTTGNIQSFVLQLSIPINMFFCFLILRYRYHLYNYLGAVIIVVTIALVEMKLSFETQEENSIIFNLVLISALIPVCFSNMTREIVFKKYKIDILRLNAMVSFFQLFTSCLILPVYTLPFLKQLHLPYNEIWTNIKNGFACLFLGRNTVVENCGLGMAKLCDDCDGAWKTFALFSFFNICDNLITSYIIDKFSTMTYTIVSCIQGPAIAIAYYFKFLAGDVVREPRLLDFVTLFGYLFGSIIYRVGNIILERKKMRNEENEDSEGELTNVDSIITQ
Description: Inhibition of chloroquine-resistant Plasmodium falciparum Dd2 chloroquine resistance transporter expressed in xenopus laevis oocytes assessed as inhibition of [3H]chloroquine uptake after 1 to 2 hrs. It counts as cell-based, Oocyte.

Series [10] has as its system Plasmodium berghei. Nature of the series: Antimalarial activity against Plasmodium berghei infected in NMRI mouse assessed as reduction of parasitemia level at 100 mg/kg, po administered on day 0, 1, 2 and 3 after postinfection (reference value: 0.12%). It is filed as functional. On the set-up: scale not given: the % may be the effect or the level left.
For series [11], the system named is Plasmodium berghei. Description: Antimalarial activity against Plasmodium berghei infected in NMRI mouse assessed as host survival time at 30 mg/kg, po administered on day 0, 1, 2 and 3 after postinfection (reference value: 4 days). It counts as functional. An outline of the steps: as §2
Series [12] has as its system Plasmodium berghei. Nature of the series: Antimalarial activity against Plasmodium berghei infected in NMRI mouse assessed as parasitized red blood cells level at 100 mg/kg, po administered on day 0, 1, 2 and 3 after postinfection measured on day 4 (reference value: 78%). It counts as functional.
Series [13] relates to Plasmodium berghei. Nature of the series: Antimalarial activity against Plasmodium berghei infected in NMRI mouse assessed as parasitized red blood cells level at 30 mg/kg, po administered on day 0, 1, 2 and 3 after postinfection measured on day 4 (reference value: 78%). It counts as functional.
Another series relates to CHO. Description: Cytotoxicity against CHO cells by MTT assay. As to conditions: Cricetulus griseus. It is filed as cell-based. An outline of the steps: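 CHO cells, MTT colorimetric growth read-out. Compound from a 2 mg/mL stock, tested from 100 μg/mL in 10-fold serial dilutions in complete medium (5 concentrations, lowest 0.01 μg/mL). Emetine reference. IC50 from nonlinear dose–response fitting; mean ± SEM, n = 3.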

Series [14] can be described thus: Selectivity index, ratio of IC50 for CHO cells to IC50 for chloroquine-sensitive Plasmodium falciparum D10. It is filed as toxicity, cell-based. Particulars: hamster, read-out: Ratio IC50. An outline of the steps: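 The D10 value came from parasite lactate dehydrogenase read-out on erythrocytic cultures, 10 two-fold dilutions from 100 ng/mL, with nonlinear dose–response fitting.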

For series [15], the system named is Plasmodium berghei. Nature of the series: Antimalarial activity against Plasmodium berghei infected in NMRI mouse assessed as host survival time at 30 mg/kg, po administered on day 0, 1 and 2 after postinfection (reference value: 4 days). It is filed as functional. An outline of the steps: as §2
Series [16] relates to Plasmodium berghei. Nature of the series: Antimalarial activity against Plasmodium berghei infected in NMRI mouse assessed as parasitized red blood cells level at 30 mg/kg, po administered on day 0, 1 and 2 after postinfection measured on day 4 (reference value: 78%). It counts as functional.
Series [17] relates to Plasmodium berghei. Description: Antimalarial activity against Plasmodium berghei infected in NMRI mouse assessed as parasitized red blood cells level at 100 mg/kg, po administered on day 0, 1 and 2 after postinfection measured on day 4 (reference value: 78%). It counts as functional.
Series [18] concerns Plasmodium berghei. Nature of the series: Antimalarial activity against Plasmodium berghei infected in NMRI mouse assessed as host survival time at 100 mg/kg, po administered on day 0, 1 and 2 after postinfection (reference value: 4 days). It is filed as functional. An outline of the steps: as §2
Series [19] concerns Plasmodium berghei. Nature of the series: Antimalarial activity against Plasmodium berghei infected in NMRI mouse assessed as reduction of parasitemia level at 30 mg/kg, po administered on day 0, 1 and 2 after postinfection (reference value: 0.13%). It is filed as functional. On the set-up: scale not given: the % may be the effect or the level left.
In series [20] the test system is Plasmodium berghei. Nature of the series: Antimalarial activity against Plasmodium berghei infected in NMRI mouse assessed as reduction of parasitemia level at 100 mg/kg, po administered on day 0, 1 and 2 after postinfection (reference value: 0.11%). It is filed as functional. On the set-up: scale not given: the % may be the effect or the level left.
Series [21] concerns the target T2, Chloroquine resistance transporter (Plasmodium falciparum) (UniProt Q9N623).
T2 sequence (whole entry): T1 sequence (Q9N623 whole entry)
Description: Inhibition of chloroquine-sensitive Plasmodium falciparum D10 chloroquine resistance transporter expressed in xenopus laevis oocytes assessed as inhibition of [3H]chloroquine uptake after 1 to 2 hrs. It is filed as cell-based. As to conditions: Oocyte.

As usually defined, the pKa is the pH at which an ionisable group is half protonated.

Active and inactive are the calls of the source. The rule behind the calls is not given here. A value given as a limit tells only on which side of the number the result lay.

For `CN(Cc1ccc(N(C)C)cc1)Cc1cccc(CNc2ccnc3cc(Cl)ccc23)c1`, the pKa in series [1] worked out at 9.67; in series [4], 7.36. For the same compound, the results for the IC50 (in series [2]; with Plasmodium falciparum [3]; in the series with Plasmodium falciparum [5]) were 0.5 equivalents, over 0.1 mg/L and 0.281 µM, respectively.

As for `CN(Cc1ccccc1)Cc1ccccc1CNc1ccnc2cc(Cl)ccc12`, the “Ratio IC50” value with Plasmodium falciparum [6] was 0.9. For the same compound, the Time was found to be 30 days with Plasmodium berghei [7] and 20.7 days with Plasmodium berghei [11]. Also, the Activity in the series on Plasmodium berghei [8] was 99.6%; in the series with Plasmodium berghei [10] it was 99.9%; in the series on Plasmodium berghei [12] it was 0.09%; in the series on Plasmodium berghei [13], 0.3%. Also, the IC50 came out at 58 µM in [9], 1.1 equivalents in series [2], 0.14 µM in the series on Plasmodium falciparum [3] and 0.122 µM with Plasmodium falciparum [5]. The pKa is 9.85 in series [1] and 7.57 in series [4].

As to `CN(Cc1ccc(Cl)cc1)Cc1ccc(CNc2ccnc3cc(Cl)ccc23)cc1`, the pKa in [1] is 9.74; in series [4], 7.44. The IC50 in series [2] is 0.34 equivalents; in the series with Plasmodium falciparum [3], over 0.1 mg/L; in the series with Plasmodium falciparum [5] it was over 10 mg/L.

Consider `CC[C@H]1CN2CCc3cc(OC)c(OC)cc3[C@@H]2C[C@@H]1C[C@H]1NCCc2cc(OC)c(OC)cc21` [EMETINE], for which the IC50 in the series with CHO worked out at 0.08 µM.

Consider `CN(Cc1ccc(N(C)C)cc1)Cc1ccccc1CNc1ccnc2cc(Cl)ccc12`, for which, in the series with Plasmodium falciparum [6], the “Ratio IC50” value was determined as 0.8. Also, the values for the pKa in [1] and in series [4] were 9.71 and 7.4, respectively. In addition, the results for the IC50 (in series [2]; with Plasmodium falciparum [3]; in the series with Plasmodium falciparum [5]) were 0.48 equivalents, 0.178 µM and 0.149 µM, respectively.

Take `CN(Cc1ccc(Cl)cc1)Cc1ccccc1CNc1ccnc2cc(Cl)ccc12`: the pKa in [1] was 9.6; in [4], 7.44. Also, the results for the IC50 (in series [2]; in the series with Plasmodium falciparum [5]) were 1.4 equivalents and 1.13 µM, respectively.

Turning to `COc1ccc(CN(C)Cc2ccccc2CNc2ccnc3cc(Cl)ccc23)cc1`, the “Ratio IC50” value in the series with Plasmodium falciparum [6] is given as 0.8. In addition, the pKa amounted to 9.85 in series [1] and 7.47 in [4]. The IC50 in [2] is 0.46 equivalents; in the series with Plasmodium falciparum [3], 0.175 µM; in the series with Plasmodium falciparum [5], 0.134 µM.

Regarding `CN(Cc1ccccc1)Cc1cccc(CNc2ccnc3cc(Cl)ccc23)c1`, in the series with Plasmodium falciparum [6], the “Ratio IC50” value is 1. The selectivity ratio in [14] is 1270. In addition, the IC50 in series [9] turned out to be 36 µM; in the series with CHO, 70 µM; in series [2], 0.69 equivalents; in the series on Plasmodium falciparum [3] it was 0.041 µM; in the series with Plasmodium falciparum [5], 0.043 µM. For the same compound, the Time in the series on Plasmodium berghei [15] was determined as 16.7 days; in the series on Plasmodium berghei [18], 30 days. The values for the pKa in series [1] and in series [4] were 9.77 and 7.63, respectively. The Activity was found to be 0.1% in the series with Plasmodium berghei [16], 0.09% with Plasmodium berghei [17], 99.9% in the series with Plasmodium berghei [19] and 99.9% in the series on Plasmodium berghei [20].

With `COc1ccc(CN(C)Cc2ccc(CNc3ccnc4cc(Cl)ccc34)cc2)cc1`, the “Ratio IC50” value in the series with Plasmodium falciparum [6] turned out to be 0.7. Also, the pKa in series [1] was 9.7; in [4], 7.44. The IC50 in [2] amounted to 1.44 equivalents; with Plasmodium falciparum [3], 0.13 µM; in the series on Plasmodium falciparum [5] it was 0.088 µM.

As to `CN(Cc1ccc(Cl)cc1)Cc1cccc(CNc2ccnc3cc(Cl)ccc23)c1`, in the series on Plasmodium falciparum [6], the “Ratio IC50” value is recorded as 0.6. In addition, the pKa in [1] was 9.89; in [4], 7.55. Besides, the IC50 in series [2] amounted to 0.66 equivalents; with Plasmodium falciparum [3], 0.138 µM; in the series on Plasmodium falciparum [5] it was 0.085 µM.

Turning to `COc1ccc(CN(C)Cc2cccc(CNc3ccnc4cc(Cl)ccc34)c2)cc1`, in the series on Plasmodium falciparum [6], the “Ratio IC50” value worked out at 1.3. The pKa in series [1] was found to be 9.67; in series [4], 7.38. For the same compound, the IC50 was 0.52 equivalents in series [2], 0.091 µM with Plasmodium falciparum [3] and 0.12 µM in the series with Plasmodium falciparum [5].

As to `CN(Cc1ccc(CNc2ccnc3cc(Cl)ccc23)cc1)Cc1ccc(N(C)C)cc1`, in the series on Plasmodium falciparum [6], the “Ratio IC50” value amounted to 0.8. In addition, in [14], the selectivity ratio is over 4790. For the same compound, the IC50 with CHO was over 225 µM; in series [2] it was 0.4 equivalents; in the series on Plasmodium falciparum [3] it was 0.047 µM; in the series with Plasmodium falciparum [5], 0.036 µM. Also, the pKa was 9.66 in series [1] and 7.33 in [4].

With `CCN(CC)CCCC(C)Nc1ccnc2cc(Cl)ccc12` (stereo not drawn) [CHLOROQUINE], the inhibition result in [21] was “Active”. Further, the IC50 in series [2] was 1.9 equivalents.

The values above are taken from ChEMBL document CHEMBL1828581 (J Med Chem, 2011).
